# Assay outcomes as filed in PubChem BioAssay.
# OX1R antag-1 – OX1R (HCRTR1) antagonists, primary screen, fluorescence, CHO/OX1R cells, Fluo-8 calcium, orexin A | Fluo-8 calcium fluorescence | hit rate 0.43% among 330,000 | AID 434989, 2010 | inhibition, % at 5 µM;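 active means inhibition above its plate's threshold, mean inhibition of all tested compounds on the plate plus 3 SD, cut at about 37% in these data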;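 further: 0% = orexin A challenge wells and 100% = SB-334867-A antagonist wells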
# Target sequence (O43613 whole entry, looked up): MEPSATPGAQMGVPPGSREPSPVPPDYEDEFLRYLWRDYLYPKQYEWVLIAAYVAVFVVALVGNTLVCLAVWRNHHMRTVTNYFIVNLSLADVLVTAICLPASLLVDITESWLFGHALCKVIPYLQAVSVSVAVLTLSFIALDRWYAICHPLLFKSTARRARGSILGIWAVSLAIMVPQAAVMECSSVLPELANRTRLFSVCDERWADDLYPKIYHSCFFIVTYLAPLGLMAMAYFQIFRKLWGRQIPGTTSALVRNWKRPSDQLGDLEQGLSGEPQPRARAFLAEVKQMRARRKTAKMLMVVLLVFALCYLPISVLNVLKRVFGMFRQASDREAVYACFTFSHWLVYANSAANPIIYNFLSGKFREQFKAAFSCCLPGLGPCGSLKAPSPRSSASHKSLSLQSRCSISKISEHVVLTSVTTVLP
# GPR7 antag – GPR7 receptor antagonists, primary screen, cell-based, fluorescence, single concentration. Neuropeptides B/W receptor type 1 (Homo sapiens), P48145. GPR7-expressing cells, fluorescence antagonist assay. inhibition, % at 4.4 µM. hit rate 1.1% among 290,000; in the data active means inhibition above about 16%, passing the limit was not always enough;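 further: cells stimulated with the agonist NPW; 0% = agonist with vehicle and 100% = vehicle without agonist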
# Target sequence (P48145 whole entry, looked up): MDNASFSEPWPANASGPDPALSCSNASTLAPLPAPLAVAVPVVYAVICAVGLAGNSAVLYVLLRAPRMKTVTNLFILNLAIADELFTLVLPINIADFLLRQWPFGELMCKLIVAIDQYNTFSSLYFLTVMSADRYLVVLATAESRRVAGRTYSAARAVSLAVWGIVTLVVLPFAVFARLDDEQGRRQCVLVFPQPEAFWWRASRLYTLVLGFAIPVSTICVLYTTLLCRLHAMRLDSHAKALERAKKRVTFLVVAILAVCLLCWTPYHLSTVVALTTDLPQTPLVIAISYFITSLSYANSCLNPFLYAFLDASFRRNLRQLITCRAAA
# TAAR1 agonist – human TAAR1 agonists, primary screen, Fluo-8 calcium fluorescence, CHO RD-HGA16 cells; Trace amine-associated receptor 1 (Homo sapiens), Q96RJ0; AID 624467, 2012; vehicle wells 0%, saturating PEA agonist 100%; hit rate 0.99% among 360,000; activation, % at 3 µM;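 active means activation above the mean activation of all test compounds in the run plus 3 SD, cut at about 38% in these data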
#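 Repeats: no replicates (n 1) | Material: CHO-derived RD-HGA16 cells with stable Gα16 and human TAAR1 | Technique: Kinetic Fluo-8 calcium fluorescence | Schedule: 17-24 h seeding, 75 min 37 °C dye, 30 min RT | Evaluation: % activation from peak over basal fluorescence ratio, DMSO-to-PEA scaled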
# TAAR1 antagonist – human TAAR1 antagonists, primary screen, Fluo-8 calcium fluorescence, CHO RD-HGA16 cells. Trace amine-associated receptor 1 (Homo sapiens), Q96RJ0. antagonist. inhibition, % at 3 µM. hit rate 1.5% among 360,000;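 active means inhibition above a per-plate cutoff, the mean inhibition of test compounds on that plate plus 3 SD, cut at about 49% in these data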;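 further: 0% = DMSO plus EC80 beta-PEA response and 100% = DMSO alone without agonist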
#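 Test system: hTAAR1-expressing CHO RD-HGA16 cells, Gα16-coupled; Probe or stimulus: EC80 β-phenethylamine stimulus; Compound dosing: single nominal final test compound concentration of 3 µM; Timing: 140 s kinetic read after compound, 140 s after agonist; Signal: Fluo-8 calcium-sensitive fluorescence; Measure: % inhibition of agonist calcium response; Controls: DMSO and EC80 PEA controls.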
# OX1R antag-2 – antagonists of human orexin 1 receptor (OX1R). Orexin/Hypocretin receptor type 1 (Homo sapiens), O43613. OX1R-expressing cells, FRET antagonist read-out. inhibition, % at 6.6 µM. hit rate 1.8% among 330,000; in the data active means inhibition mostly above about 38%, no sharp cut-off; inactive means mostly below about 40%;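 further: 0% = agonist challenge alone and 100% = reference antagonist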
# CHO parental Ca – ATP-evoked calcium signal inhibitors, parental CHO, primary screen, counter-screen for OX1R antagonist project, cell-based, fluorescence, Fluo-8 calcium dye | hit rate 0.63% among 330,000 | inhibition, % at 5.6 µM | parental CHO-K1, ATP-induced calcium, Fluo-8 fluorescence;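 active means inhibition above that plate's mean sample inhibition plus 3 SD, cut at about 26% in these data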;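 further: 0% = ATP-challenged DMSO wells and 100% = DMSO wells without ATP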
#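 Measured by: calcium-sensitive Fluo-8 fluorescence / Test system: CHO parental line / Controls: ATP-challenged DMSO wells low, unchallenged DMSO wells high / Measure: % inhibition / Compound: single nominal dose of 5.6 µM per compound / Replicates: single well per compound, no replicates / Reagent: ATP as calcium-mobilizing challenge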
# GPR7 antag cf – GPR7 receptor antagonists, confirmation, cell-based, fluorescence, single concentration | hit rate 52% among 2,400 | inhibition, % at 4.4 µM | GPR7-expressing cells, calcium fluorescence antagonist mode | shares compounds with GPR7 antag; in the data active means inhibition above about 24%;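 further: stimulated with the GPR7 agonist NPW; 0% = agonist plus vehicle and 100% = vehicle alone without agonist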
# MCHR1 antagonist – MCHR1 antagonists in cells, counter-screen for GPR7 antagonist project, cell-based, fluorescence, human; shares compounds with GPR7 antag; MCHR1-expressing cells, fluorescence antagonist assay; inhibition, % at 4.4 µM; hit rate 62% among 2,400; in the data active means inhibition above about 22%;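 further: 0% = vehicle with agonist and 100% = vehicle without agonist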
# OX1R Ca confirm – OX1R (HCRTR1) antagonists, confirmation, fluorescence, CHO/OX1R cells, Fluo-8 calcium, orexin A. shares compounds with OX1R antag-1. orexin A calcium Fluo-8 fluorescence. inhibition, % at 5 µM. hit rate 38% among 1,100. AID 492963, 2010; in the data active means inhibition above about 29%;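 further: 0% = agonist challenge alone and 100% = reference antagonist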
# CHO Ca counter – ATP-evoked calcium inhibition in parental CHO, counter-screen for OX1R antagonist project, cell-based, fluorescence, CHO-K1, triplicate; ATP-induced calcium, Fluo-8 fluorescence; inhibition, % at 5.6 µM; shares compounds with OX1R antag-1; hit rate 9.3% among 1,100; AID 492965, 2010;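 active means inhibition above a per-plate limit, the mean inhibition of that plate's test compounds plus 3 SD, cut at about 25% in these data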;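 further: 0% = ATP challenge with DMSO and 100% = DMSO without ATP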
# OX1R HTRF conf – OX1R (HCRTR1) antagonists, confirmation, cell-based, HTRF; OX1R-expressing cells, HTRF antagonist assay; inhibition, % at 6.6 µM; hit rate 49% among 1,800; AID 492964, 2010; shares compounds with OX1R antag-2; in the data active means inhibition above about 55%;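 further: CHO cells expressing OX1R stimulated with orexin A at about EC80; 0% = agonist challenge alone and 100% = reference antagonist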
# CHO-K1 HTRF cnt – signal inhibition in parental CHO-K1 cells, counter-screen for OX1R antagonist project, cell-based, HTRF | shares compounds with OX1R antag-2 | hit rate 48% among 1,800 | AID 493232, 2011 | HTRF counterscreen | inhibition, % at 6.6 µM; in the data active means inhibition above about 17%;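 further: 0% = agonist challenge with vehicle and 100% = vehicle alone without agonist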
# * hit, by the source's call; . = no result given. Compounds with a hit are over-represented: about 4.5% of the library has one in this group of screens.
SMILES,OX1R antag-1,GPR7 antag,TAAR1 agonist,TAAR1 antagonist,OX1R antag-2,CHO parental Ca,GPR7 antag cf,MCHR1 antagonist,OX1R Ca confirm,CHO Ca counter,others
CC(C)(C)c1csc(NC(=O)C2COc3ccccc3O2)n1 (stereo unspecified),-21.1,-18.7,-0.6,22.2,14.3,-10.1,.,.,.,.,
Cc1ccc(Cl)cc1N1CCN(C(=O)c2ccc3c(c2)CCN3S(C)(=O)=O)CC1,30.6,28.6*,4.2,12.2,15.6,13.4,25.4*,16.8,-2.0,-4.8,
CCOC(=O)c1c(-c2ccc(-c3ccccc3)cc2)csc1NC(=O)CNCCN(C)C,31.3,33.9*,14.7,23.3,8.0,16.3,59.8*,75.0*,35.8*,11.7,
CCOC(=O)/C(=C\C=C1/Sc2ccccc2N1CC)C(C)=O,41.9,27.8*,16.8,15.9,43.3,34.5,19.2,36.0*,34.5*,34.9*,
O=C(Nc1csc([N+](=O)[O-])c1)Nc1ccccc1Cl,35.4,41.0*,9.8,23.4,44.5,3.4,50.6*,62.3*,1.2,41.9*,
COc1ccc(/C=C/C(=O)NC(=S)NNC(=O)c2ccco2)cc1,-12.1,4.9,17.9,24.5,15.6,-12.7,.,.,.,.,
NC(N)=NS(=O)(=O)c1ccc(NC(=S)NC(=O)Cc2ccc(Cl)cc2)cc1,16.9,.,1.2,1.7,14.1,2.9,.,4.7,.,.,
N=c1c(C(=O)NCCc2ccccc2)cc2c(=O)n3ccccc3nc2n1CC1CCCO1 (stereo unspecified),-26.0,47.6*,-1.8,-12.6,88.4*,-20.6,34.3*,19.9,.,.,OX1R HTRF conf=82.5*;CHO-K1 HTRF cnt=61.6*
C=CCOc1cccc(C(=O)/C=C2/C(=O)Nc3ccccc32)c1,35.4,43.1*,2.4,23.5,14.0,19.3,65.3*,80.6*,20.6,18.9,
Cn1ccc(C(=O)OCC(=O)Nc2ccccc2Cl)n1,.,-4.2,6.5,-17.2,.,.,.,.,.,.,
COC(=O)[C@]12C[C@H](CC(=O)NCc3cccc4ccccc34)C(=O)N(Cc3ccccc3)C1=C[C@H](C(C)C)O[C@@H]2C1CC1,.,.,7.0,-51.0,.,.,.,.,.,.,
O=C(c1ccc([N+](=O)[O-])s1)N1CCN(c2ccc(C(F)(F)F)cn2)CC1,5.7,36.3*,-4.0,-1.2,99.4*,17.4,46.7*,57.9*,.,.,OX1R HTRF conf=28.6;CHO-K1 HTRF cnt=18.9*
N#CCC(=O)N/N=C/c1cc([N+](=O)[O-])ccc1N1CCCC1,-6.1,18.2,-0.3,-10.7,20.7,9.9,.,.,.,.,
Cc1cc2c(nc1C)CCCN2S(=O)(=O)c1c(C)noc1C,.,.,1.6,-13.1,.,.,.,.,.,.,
Cc1cc(=O)[nH]c(SCC(=O)O)c1C#N,-2.9,-13.1,7.9,-5.1,1.3,-3.3,.,.,.,.,
Cc1ccc(S(=O)(=O)NOCc2ccccc2)cc1,-5.5,.,1.7,-10.8,9.7,-16.8,.,.,.,.,
O=C(O)c1ccc(-c2sc(Nc3ccccc3)n[n+]2-c2ccc(F)cc2)cc1,8.4,1.5,.,.,5.3,-11.8,.,.,.,.,
CC(=O)Nc1ccc(S(=O)(=O)NCC2CCN(C(=O)C(=O)c3cc4ccccc4o3)CC2)cc1,.,.,2.2,-2.3,.,.,.,.,.,.,
CCn1c(Cn2nnc(-c3ccccc3)n2)nnc1SCC(=O)Nc1ccc(C(C)=O)cc1,-13.4,-12.8,0.5,-6.8,10.5,-29.9,.,.,.,.,
CC(=O)Oc1cccc(N2C(=O)c3cccc4c([N+](=O)[O-])ccc(c34)C2=O)c1,28.2,60.4*,4.1,21.7,114.9*,17.5,54.3*,35.9*,.,.,OX1R HTRF conf=99.0*;CHO-K1 HTRF cnt=72.4*
O=C(O)c1ccc(NC2=C(Cl)C(=O)c3ccccc3C2=O)cc1,12.5,50.0*,0.1,-4.0,84.4*,12.6,17.9,35.1*,.,.,OX1R HTRF conf=70.3*;CHO-K1 HTRF cnt=34.2*
CCCCCc1ccc(OCCCC[n+]2ccc(C)cc2)c(CCCCC)c1,40.3*,23.9*,34.8,-11.4,13.6,21.3,70.2*,78.8*,16.4,11.2,
CS(=O)(=O)N(CC(O)Cn1c2ccccc2c2ccccc21)c1ccccc1 (stereo unspecified),27.3,28.2*,15.7,38.8,49.0*,13.1,35.4*,33.7*,36.1*,-2.5,OX1R HTRF conf=44.2;CHO-K1 HTRF cnt=2.8
CS(=O)(=O)c1ccc2nc(NC(=O)c3ccccc3Cl)sc2c1,.,-13.9,3.5,-30.4,.,.,.,.,.,.,
O=C(c1ccccc1)c1c2c(cc3sc4ccccc4[n+]13)-c1cccc3cccc-2c13,44.8,21.3*,7.6,9.2,12.4,28.6,17.8,31.5*,35.7*,37.1*,
S=C(NCc1ccccc1)N1CCN(C(=S)NCc2ccccc2)CC1,-5.9,.,1.8,-4.0,1.4,-14.7,.,.,.,.,
CC1CCC(C(C)C)C(OC(=O)C[n+]2cc(-c3ccc(Cl)cc3)n3c2CCC3)C1 (stereo unspecified),-24.1,28.3*,4.9,-18.5,101.7*,-5.7,38.5*,51.0*,.,.,OX1R HTRF conf=19.1;CHO-K1 HTRF cnt=4.1
COc1cc(/C=C(\C#N)c2nc3ccccc3o2)ccc1O,34.1,26.1*,58.2*,50.8*,16.7,22.9,35.6*,46.4*,56.1*,55.7*,
